Measured values as given in PMC5966832 (Environmental science & technology, 2018).

Key:
[1] = test system: rat liver microsomes; conditions: E2-PCB 91 enriched; cited from earlier work
[2] = test system: recombinant rat CYP2B1; conditions: E2-PCB 91 enriched; cited from earlier work
[3] = test system: human liver microsomes; format: in vitro ADME; conditions: for Difference in rate of metabolite formation, donor H1 vs. donor H5: individual donor HLM preparations
Outline: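 Pooled HLMs (50 donors, mixed gender) or female single-donor HLMs (H1–H5, age 20–58) were used. Buffer was 0.1 M phosphate pH 7.4 with 3 mM MgCl2. Pre-incubated 5 min at 37 °C, then started with substrate in DMSO (≤0.5% of volume), in triplicate. Stopped with ice-cold 0.5 M NaOH and heated 110 °C for 10 min. Extracts were methylated and run on GC-μECD against PCB 204 using relative response factors. Rates adjusted per nmol P450 or per mg protein.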

[4] = format: physicochemical; conditions: extract heated at 300 °C for 2 h; for EF of the OH-PCB metabolite after racemization: 15 min incubation, donor H5
Outline: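 Representative hexane extracts were placed in amber ampules and heated at 300 °C. One came from a pooled-HLM incubation; the other from a 50 μM PCB 91 incubation with donor H5 microsomes. Both were re-run by enantioselective GC-μECD, ChiralDex B-DM or G-TA column according to analyte. EF = E1/(E1+E2), drop valley method.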

[5] = test system: human liver microsomes; experiment: Atropselective; format: in vitro ADME; conditions: for EF of the OH-PCB metabolite before racemization: representative extract, 15 min incubation, 50 μM PCB 91, HLMs from donor H5
Outline: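 Racemic PCB 91 at 50 μM was incubated 15 min at 37 °C with 0.1 mg/mL microsomes and 1 mM NADPH, in triplicate. Depletion runs used 5 or 50 μM, 120 min, 0.5 mg/mL protein and 0.5 mM NADPH. Metabolites were methylated with diazomethane. GC-μECD used a ChiralDex B-DM column (135 °C) for PCB 91, 5-91 and 4-91, and a G-TA column (140 °C) for 3-100. EF = E1/(E1+E2) by drop valley; mean ± SD.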

Compound	EF of PCB 91 in incubations with rat liver microsomes [1]	EF of PCB 91 in incubations with recombinant rat CYP2B1 [2]	PCB 91 added to the incubation converted to OH-PCB metabolites ([3]; 50 μM PCB 91, 0.1 mg/mL HLMs, 1 mM NADPH, 5 or 15 min, 37 °C)	EF of PCB 91 after racemization ([4]; 2 h incubation, 5 μM PCB 91, pHLMs)	EF of PCB 91, all other incubations ([5]; high concentrations of racemic PCB 91)	Difference in rate of metabolite formation, donor H1 vs. donor H5 [3]	EF of the OH-PCB metabolite after racemization [4]	EF of the OH-PCB metabolite before racemization [5]
Clc1ccc(-c2c(Cl)ccc(Cl)c2Cl)c(Cl)c1 [PCB 91, 2,2′,3,4′,6-pentachlorobiphenyl]	0.43	0.45	≤ 2%	0.50	near racemic			
Oc1cc(Cl)c(Cl)c(-c2ccc(Cl)cc2Cl)c1Cl [5-91, 2,2′,3,4′,6-pentachlorobiphenyl-5-ol]						19 fold	0.49	0.43
Oc1cc(Cl)c(-c2ccc(Cl)cc2Cl)c(Cl)c1Cl [4-91, 2,2′,3,4′,6-pentachlorobiphenyl-4-ol]						5.4 fold	0.51	0.85
Oc1c(Cl)cc(Cl)c(-c2ccc(Cl)cc2Cl)c1Cl [3-100, 2,2′,4,4′,6-pentachlorobiphenyl-3-ol]						2.6 fold	0.46	0.87
